The text below walks through data of ChEMBL document CHEMBL3046181 (Molecules, 2013).

In assay [1] the test system is Triticum aestivum. Kind of assay: Post-emergent herbicidal activity against Triticum vulgare var. Salamanca (wheat) assessed as dry biomass at 60 uM after 14 days relative to control. It counts as functional. The procedure, abridged: (§1)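 Plants were grown 18 days in a greenhouse, then sprayed with compound dissolved in MeOH with Tween 20 and maize oil. Controls were sprayed with distilled water containing the same MeOH, Tween 20 and maize oil. Dry biomass of all leaves was weighed 14 days after spraying, and differences from control were judged by Student's t-test (p < 0.05).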

In assay [2] the test system is Trifolium alexandrinum. As to the kind of experiment: Post-emergent herbicidal activity against Trifolium alexandrinum assessed as dry biomass at 60 uM after 14 days relative to control. It counts as functional. The procedure, abridged:
as §1

Assay [3] has as its system Lolium multiflorum. As to the kind of experiment: Post-emergent herbicidal activity against Lolium multiflorum (Italian ryegrass) assessed as dry biomass at 40 uM after 14 days relative to control. It counts as functional. The essentials: as §1
Assay [4] has as its system Physalis ixocarpa. As to the kind of experiment: Post-emergent herbicidal activity against Physalis ixocarpa assessed as dry biomass at 60 uM after 14 days relative to control. In kind it is functional. The essentials: as §1
Assay [5] has as its system Triticum aestivum. Kind of assay: Post-emergent herbicidal activity against Triticum vulgare var. Salamanca (wheat) assessed as dry biomass at 40 uM after 14 days relative to control. It counts as functional. The essentials: as §1
In assay [6] the test system is Trifolium alexandrinum. As to the kind of experiment: Post-emergent herbicidal activity against Trifolium alexandrinum assessed as dry biomass at 40 uM after 14 days relative to control. In kind it is functional. The procedure, abridged: as §1
Assay [7] concerns Physalis ixocarpa. As to the kind of experiment: Post-emergent herbicidal activity against Physalis ixocarpa assessed as dry biomass at 40 uM after 14 days relative to control. It counts as functional. The essentials:
as §1

In assay [8] the test system is Lolium multiflorum. Kind of assay: Post-emergent herbicidal activity against Lolium multiflorum (Italian ryegrass) assessed as dry biomass at 20 uM after 14 days relative to control. In kind it is functional. The procedure, abridged:
as §1

The test system of assay [9] is Triticum aestivum. As to the kind of experiment: Post-emergent herbicidal activity against Triticum vulgare var. Salamanca (wheat) assessed as dry biomass at 20 uM after 14 days relative to control. It counts as functional. The essentials:
as §1

Assay [10] relates to Physalis ixocarpa. As to the kind of experiment: Post-emergent herbicidal activity against Physalis ixocarpa assessed as dry biomass at 20 uM after 14 days relative to control. In kind it is functional. The essentials: as §1
The subject of assay [11] is Trifolium alexandrinum. Kind of assay: Post-emergent herbicidal activity against Trifolium alexandrinum assessed as dry biomass at 20 uM after 14 days relative to control. It counts as functional. The procedure, abridged: as §1
The test system of assay [12] is Lolium multiflorum. As to the kind of experiment: Post-emergent herbicidal activity against Lolium multiflorum (Italian ryegrass) assessed as dry biomass at 60 uM after 14 days relative to control. It counts as functional. The procedure, abridged:
as §1

A short description of assay [13]: Inhibition of mitochondrial complex 1 in Homo sapiens (human) T47D cells by Clark's electrode method. It counts as cell-based.
For assay [14], the system named is Trifolium alexandrinum. As to the kind of experiment: Herbicidal activity against Trifolium alexandrinum assessed as inhibition of seed germination after 5 days. The note with it: 120 h.
Assay [15] deals with Physalis ixocarpa. Kind of assay: Herbicidal activity against Physalis ixocarpa assessed as inhibition of seed germination after 5 days. Conditions: 120 h.
The test system of assay [16] is Spinacia oleracea. Kind of assay: Inhibition of hill reaction in Spinacia oleracea (spinach) chloroplast. In kind it is functional.
In assay [17] the test system is Spinacia oleracea. As to the kind of experiment: Inhibition of light reaction of photosynthesis in Spinacia oleracea (spinach) chloroplast. In kind it is functional.
In assay [18] the test system is Triticum aestivum. Kind of assay: Herbicidal activity against Triticum vulgare var. Salamanca (wheat) assessed as inhibition of seed respiration after 72 hr by Clark's electrode method. It counts as functional, organism-based. The essentials:
(§2)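 Seeds were imbibed in 10 mL water in Petri dishes with compound at 10–50 μM, as in the germination set-up. O2 uptake was measured after 5, 24, 48 and 72 h with an oxygen electrode, where O2-reduction current was converted to voltage. Consumption rate was calculated, with replicates as mean ± S.E. IC50 came from probit analysis.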

In assay [19] the test system is Lolium multiflorum. Kind of assay: Herbicidal activity against Lolium multiflorum (Italian ryegrass) assessed as inhibition of seed respiration after 72 hr by Clark's electrode method. It counts as functional, organism-based. The procedure, abridged:
as §2

The test system of assay [20] is Trifolium alexandrinum. As to the kind of experiment: Herbicidal activity against Trifolium alexandrinum assessed as inhibition of seed respiration after 72 hr by Clark's electrode method. It counts as functional, organism-based. The essentials: as §2
Assay [21] concerns Physalis ixocarpa. Kind of assay: Herbicidal activity against Physalis ixocarpa assessed as inhibition of seed respiration after 72 hr by Clark's electrode method. It counts as functional, organism-based. The essentials:
as §2

Assay [22] relates to Triticum aestivum. Kind of assay: Herbicidal activity against Triticum vulgare var. Salamanca (wheat) assessed as inhibition of seed respiration at 10 to 50 uM by Clark's electrode method. It counts as functional, organism-based. The note with it: TDE = time-dependent effect. The essentials:
(§3)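 Seeds imbibed in 10 mL water on filter paper in Petri dishes, with compound at 10–50 μM (dissolved in MeOH, final MeOH under 1%); controls received the same water and MeOH. O2 uptake was measured polarographically after 5, 24, 48 and 72 h of imbibition, and consumption rate was calculated. IC50 at 72 h was derived by probit/linear regression. Replicate experiments, means ± S.E.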

For assay [23], the system named is Lolium multiflorum. Kind of assay: Herbicidal activity against Lolium multiflorum (Italian ryegrass) assessed as inhibition of seed respiration at 10 to 50 uM by Clark's electrode method. In kind it is functional, organism-based. Conditions: TDE = time-dependent effect. The procedure, abridged:
as §3

Assay [24] deals with Trifolium alexandrinum. As to the kind of experiment: Herbicidal activity against Trifolium alexandrinum assessed as inhibition of seed respiration at 10 to 50 uM by Clark's electrode method. It counts as functional, organism-based. Conditions: TDE = time-dependent effect. The procedure, abridged:
as §3

Assay [25] relates to Physalis ixocarpa. Kind of assay: Herbicidal activity against Physalis ixocarpa assessed as inhibition of seed respiration at 10 to 50 uM by Clark's electrode method. In kind it is functional, organism-based. The note with it: TDE = time-dependent effect. The essentials: as §3
Assay [26] concerns Triticum aestivum. As to the kind of experiment: Herbicidal activity against Triticum vulgare var. Salamanca (wheat) assessed as inhibition of seed respiration after 5 to 72 hr by Clark's electrode method. In kind it is functional, organism-based. The essentials: as §3
Assay [27] has as its system Lolium multiflorum. Kind of assay: Herbicidal activity against Lolium multiflorum (Italian ryegrass) assessed as inhibition of seed respiration after 5 to 72 hr by Clark's electrode method. In kind it is functional, organism-based. The essentials:
as §3

For assay [28], the system named is Trifolium alexandrinum. Kind of assay: Herbicidal activity against Trifolium alexandrinum assessed as inhibition of seed respiration after 5 to 72 hr by Clark's electrode method. It counts as functional, organism-based. The procedure, abridged: as §3
For assay [29], the system named is Physalis ixocarpa. Kind of assay: Herbicidal activity against Physalis ixocarpa assessed as inhibition of seed respiration after 5 to 72 hr by Clark's electrode method. It counts as functional, organism-based. The procedure, abridged:
as §3

Assay [30] relates to Triticum aestivum. As to the kind of experiment: Herbicidal activity against Triticum vulgare var. Salamanca (wheat) assessed as inhibition of shoot elongation after 4 days. Conditions: 96 h.
In assay [31] the test system is Lolium multiflorum. As to the kind of experiment: Herbicidal activity against Lolium multiflorum (Italian ryegrass) assessed as inhibition of shoot elongation after 5 days. Conditions: 120 h.
For assay [32], the system named is Trifolium alexandrinum. As to the kind of experiment: Herbicidal activity against Trifolium alexandrinum assessed as inhibition of shoot elongation after 5 days. Conditions: 120 h.
For assay [33], the system named is Physalis ixocarpa. As to the kind of experiment: Herbicidal activity against Physalis ixocarpa assessed as inhibition of shoot elongation after 5 days. Conditions: 120 h.
For assay [34], the system named is Triticum aestivum. As to the kind of experiment: Herbicidal activity against Triticum vulgare var. Salamanca (wheat) assessed as inhibition of root elongation after 4 days. Conditions: 96 h.
The subject of assay [35] is Lolium multiflorum. Kind of assay: Herbicidal activity against Lolium multiflorum (Italian ryegrass) assessed as inhibition of root elongation after 5 days. Conditions: 120 h.
In assay [36] the test system is Lolium multiflorum. Kind of assay: Herbicidal activity against Lolium multiflorum (Italian ryegrass) assessed as inhibition of seed germination after 5 days. The note with it: 120 h.
Assay [37] concerns Trifolium alexandrinum. As to the kind of experiment: Herbicidal activity against Trifolium alexandrinum assessed as inhibition of root elongation after 5 days. Conditions: 120 h.
For assay [38], the system named is Physalis ixocarpa. Kind of assay: Herbicidal activity against Physalis ixocarpa assessed as inhibition of root elongation after 5 days. The note with it: 120 h.
Assay [39] has as its system Lolium multiflorum. As to the kind of experiment: Herbicidal activity against Lolium multiflorum (Italian ryegrass) assessed as inhibition of seed germination at 50 uM after 5 days. It counts as functional. Conditions: 120 h. The essentials:
(§4)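 Seeds were placed on filter paper in Petri dishes (20 seeds for T. vulgare) and wetted with deionized water or test solution. Compound was given in MeOH at under 1%, and controls held matching MeOH. Three replicate experiments were run. Germination was scored as 1 mm root extrusion, and root and shoot length were measured on all germinated seeds. Student's t-test was used, and IC50 values came from probit analysis.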

Assay [40] has as its system Physalis ixocarpa. Kind of assay: Herbicidal activity against Physalis ixocarpa assessed as inhibition of seed germination at 50 uM after 5 days. It counts as functional. The note with it: 120 h. The essentials: as §4
The subject of assay [41] is Triticum aestivum. As to the kind of experiment: Herbicidal activity against Triticum vulgare var. Salamanca (wheat) assessed as inhibition of seed germination after 4 days. The note with it: 96 h.

As for `C[n+]1ccc(-c2cc[n+](C)cc2)cc1.[Cl-].[Cl-]` [PARAQUAT DICHLORIDE], the Activity is recorded as 67% in assay [1]; 57% in assay [2]; 54% in assay [3]; 84% in assay [4]; 67% in assay [5]; 59% in assay [6]. In addition, the Activity in assay [7] was 100%; in assay [8], 97%; in assay [9], 83%; in [10], 96%; in assay [11] it was 67%; in assay [12] it was 32%.

In general, IC50 refers to the concentration at which inhibition is half-maximal. Turning to `CC(C)(O)[C@H]1CC[C@](C)([C@@H](O)CC[C@](C)(O)[C@H]2CC[C@H]3O[C@@H]([C@]4(C)CC[C@@H](Br)C(C)(C)O4)CC[C@]3(C)O2)O1` [THYRSIFEROL], in [13], the concentration for half-maximal inhibition (IC50) was found to be 3 µM.

Broadly, the inhibition is the change of the read-out against control, counted positive when it falls. As to `CCCCC[C@H]1CCCCCCCCCC(=O)O[C@H]2[C@H](O)[C@@H](CO)O[C@@H](O[C@H]3[C@H](O1)O[C@H](C)[C@H](O)[C@@H]3O)[C@@H]2O[C@@H]1O[C@@H](C)[C@H](OC(=O)[C@@H](C)CC)[C@@H](O[C@@H]2O[C@@H](C)[C@H](O)[C@@H](O)[C@H]2O)[C@H]1OC(=O)[C@@H](C)CC` [TRICOLORIN A], the half-maximal inhibitory concentration (IC50) in assay [14] turned out to be 16 µM; in assay [15], 13.8 µM; in [16], 5 µM; in assay [18] it was 25.7 µM; in assay [19], 8 µM; in [20], 22.6 µM. Further, the IC50 in [21] amounted to 11.7 µM; in assay [30], 8.5 µM; in [31] it was 12.3 µM; in [32], 12.7 µM; in assay [33] it was 12.7 µM; in [34] it was 24.1 µM. Besides, the IC50 in assay [35] was found to be 15.3 µM; in [36], 16.1 µM; in assay [37], 18 µM; in assay [38], 13.8 µM; in assay [41], 25.7 µM. Also, in assay [17], the UC50 was found to be 0.33 µM. The inhibition entry in assay [22] is “tde”; in assay [23], “tde”; in assay [24], “tde”; in [25] it was “tde”; in assay [26], “Dose-dependent effect”; in [27], “Dose-dependent effect”. The inhibition result in [28] and in [29] was “Dose-dependent effect” each time. In addition, the Activity in assay [1] is reported as 67%; in assay [2], 63%; in assay [3], 53%; in [4] it was 78%; in assay [5], 78%; in assay [6] it was 83%. For the same molecule, the Activity in [7] was 84%; in assay [8], 91%; in assay [9], 82%; in assay [10] it was 104%; in assay [11] it was 87%; in [12], 38%. In addition, the inhibition at 50 µM in assay [39] and in assay [40] was 100% throughout.
